Experiment [1] addresses T1, Quinolone resistance protein NorA (Staphylococcus aureus) (UniProt P0A0J7).
T1 sequence (whole entry): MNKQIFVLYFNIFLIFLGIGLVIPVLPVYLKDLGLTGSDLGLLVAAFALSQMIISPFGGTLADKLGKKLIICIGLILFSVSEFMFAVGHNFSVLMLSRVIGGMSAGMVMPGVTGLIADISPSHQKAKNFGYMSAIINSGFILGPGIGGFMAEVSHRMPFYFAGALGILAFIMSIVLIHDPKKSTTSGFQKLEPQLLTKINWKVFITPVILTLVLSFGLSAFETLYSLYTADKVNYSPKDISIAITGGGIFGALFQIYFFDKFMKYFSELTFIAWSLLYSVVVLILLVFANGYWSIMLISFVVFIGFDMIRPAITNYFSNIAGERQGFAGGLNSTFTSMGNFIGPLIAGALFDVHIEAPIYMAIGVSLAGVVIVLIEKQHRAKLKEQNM
Description: Inhibition of wild type Staphylococcus aureus NCTC8325-4 NorA assessed as time taken to inhibit ethidium bromide efflux by measuring fluorescence at 100 uM relative to control. The procedure, abridged: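 Cells grown in Mueller-Hinton broth to OD600 0.74, then loaded with ethidium bromide (25 μM) plus CCCP (100 μM) for 20 min at 20 °C with shaking. Diluted to OD600 0.40, pelleted and held on ice. Resuspended in fresh broth with 10% DMSO final and treatment at 100 μM final; CCCP is the control. Fluorescence (ex 530, em 600 nm) read every second for 300 s. Two-factor ANOVA versus vehicle at t = 300 s.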

For experiment [2], the system named is Staphylococcus aureus. The experiment in a line: Inhibition of Staphylococcus aureus K1758 NorA mutant assessed as inhibition of ethidium bromide efflux by measuring increase in fluorescence at 100 uM after 300 secs.
The subject of experiment [3] is Staphylococcus aureus. The experiment in a line: Antimicrobial activity against NorA efflux pump overexpressing Staphylococcus aureus K2378. In kind it is functional. A digest of the protocol:
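S. aureus K2378 (norA overexpressing); single colony grown to log phase in Mueller-Hinton broth, adjusted by OD600 to 1.0×10^5 CFU/mL final; broth microdilution per CLSI in broth with 2% DMSO; triplicate wells plus bacteria-free background wells; OD600 read after 20 hrs at 37 °C; MIC = concentration with no significant difference (ANOVA) from vehicle control.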

The subject of experiment [4] is Staphylococcus aureus. The experiment in a line: Antimicrobial activity against Staphylococcus aureus. It counts as functional. The procedure, abridged: (§1)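 Broth microdilution MIC per CLSI guidelines. Single-colony S. aureus inoculum grown to log phase in Mueller-Hinton broth, adjusted by OD600 to 1.0×10^5 CFU/mL final. Medium contains 2% DMSO (vehicle, negative control); reserpine is the positive control. Triplicate wells, with bacteria-free wells for background subtraction. OD600 read after 20 hrs at 37 °C.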

Experiment [5] relates to Staphylococcus aureus. Description: Antimicrobial activity against wild-type Staphylococcus aureus NCTC8325-4. It counts as functional. A digest of the protocol:
as §1

SMILES strings stand for the structures. Calls of active or inactive are those of the source.

By MIC is commonly meant the smallest concentration in the dilution series that meets the test's criterion for growth inhibition. Low readings indicate a more susceptible organism, high ones a less susceptible organism.

Take `N#CC(C#N)=NNc1cccc(Cl)c1`: the TIME in experiment [1] was determined as 0.0833 h. Moreover, the inhibition result with Staphylococcus aureus [2] is “inactive”.

For the molecule `COc1ccc2cc3[n+](cc2c1OC)CCc1cc2c(cc1-3)OCO2` [BERBERINE], the MIC is 300 µg/mL with Staphylococcus aureus [3], 150 µg/mL against Staphylococcus aureus [4] and 150 µg/mL against Staphylococcus aureus [5].

Take `COc1cc(O)c2c(=O)cc(-c3ccc(O)cc3)oc2c1C`: the TIME in experiment [1] worked out at 0.0833 h. Further, the inhibition entry with Staphylococcus aureus [2] was “inactive”.

Take `COc1c(C)c(O)c2c(=O)cc(-c3ccc(O)cc3)oc2c1C`: the TIME in experiment [1] turned out to be 0.0833 h. The inhibition entry in the experiment with Staphylococcus aureus [2] is “inactive”.

On to `COc1cc2oc(-c3ccc(O)cc3)cc(=O)c2c(O)c1C` [8-DEMETHYLSIDEROXYLIN], for which the MIC in the experiment on Staphylococcus aureus [3] was above 300 µg/mL. Further, the TIME in experiment [1] was found to be 0.0833 h. Also, the inhibition entry with Staphylococcus aureus [2] is “inactive”.

For the origin of these results see ChEMBL document CHEMBL1817627, “Synergy-directed fractionation of botanical medicines: a case study with goldenseal (Hydrastis canadensis)” (2011).
